Results: ChEMBL document CHEMBL1156117, “Anti-trypanosomatid benzofuroxans and deoxygenated analogues: synthesis using polymer-supported triphenylphosphine, biological evaluation and mechanism of action studies” (Eur J Med Chem, 2009)
pIC50: −log10 of the molar value. Calls of active or inactive are those of the source. The rule behind the calls is not given here.

Experiments:
Trypanosoma cruzi [1] = test: Antitrypanosomal activity against Trypanosoma cruzi Tulahuen 2 epimastigotes assessed as parasite growth inhibition after 5 days; format: functional, organism-based
Summary of the method: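 Tulahuen 2 epimastigotes grown at 28 °C in BHI-tryptose with 5% foetal calf serum. Late-log cells seeded at 3×10⁶/mL in 24-well plates with compound from DMSO stock (final DMSO ≤0.8%; control 0.8% DMSO). A610 read at day 0 and day 5. Growth inhibition calculated from the corrected absorbance ratio to control; IC50 is the concentration giving 50% of the control ratio.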

J774 = test: Cytotoxicity against mouse J774 macrophages after 48 hrs by MTT assay; format: cell-based
Summary of the method: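 Exposed to compounds (1.0–400.0) for 48 h, washed with PBS, then MTT 0.4 mg/mL for 3 h. Formazan dissolved in DMSO, OD595 read. Triplicate per concentration, six growth controls. % cytotoxicity calculated against blanks.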

[2] = Selectivity index, ratio of IC50 for mouse J774 macrophages to IC50 for Trypanosoma cruzi Tulahuen 2 epimastigotes
Leishmania braziliensis [3] = test: Antileishmanial activity against Leishmania braziliensis MHOM/BR/00/LTB300 promastigotes assessed as parasite viability after 5 days by MTT assay; format: functional, organism-based; conditions: MHOM/BR/00/LTB300, 120 h
Summary of the method: (§1)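 Promastigotes (L. braziliensis, L. pifanoi) grown at 28 °C in axenic RPMI with 5% FBS. T. cruzi CL Brener epimastigotes grown in BHI-tryptose with 5% foetal serum. 24-well plates, 1 mL/well, seeded from exponential-phase culture. Compounds in DMSO, added at several concentrations (0.5–50.0) and kept 5 days. Then MTT 0.4 mg/mL for 3 h at 37 °C. Formazan dissolved in DMSO, OD595 read. Triplicate per concentration, six growth controls. Cytotoxicity % calculated against growth and medium blanks, IC50 derived.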

Leishmania pifanoi [4] = test: Antileishmanial activity against Leishmania pifanoi MHOM/VE/57/LV135 promastigotes assessed as parasite viability after 5 days by MTT assay; format: functional, organism-based; conditions: MHOM/VE/57/LV135, 120 h; summary of the method: as §1
Trypanosoma cruzi [5] = test: Antitrypanosomal activity against Trypanosoma cruzi epimastigotes; format: functional, organism-based
Trypanosoma cruzi [6] = test: Antitrypanosomal activity against Trypanosoma cruzi CL Brener epimastigotes assessed as parasite viability after 5 days by MTT assay; format: functional, organism-based; conditions: 120 h; summary of the method: as §1
Trypanosoma cruzi [7] = test: Induction of free radical production Trypanosoma cruzi microsomal fraction at 1 mM using DMPO and FXN spin trapping by ESR spectroscopic analysis; format: functional; conditions: Microsome
Summary of the method: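 T. cruzi microsomal fraction at 4 mg protein/mL, in 20 mM phosphate buffer pH 7.4 with 1 mM NADPH, 1 mM EDTA and 100 mM DMPO or FXN spin trap. Compound added at 1 mM final, dissolved in spectroscopy-grade DMF. Radical adducts detected by ESR.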

Trypanosoma cruzi [8] = test: Inhibition of Trypanosoma cruzi Tulahuen 2 mitochondrial dehydrogenase at 20 uM after 120 mins by MTT assay relative to control
Summary of the method: (§2)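 10⁶ parasites/well (T. cruzi Tulahuen 2 or Y epimastigotes, or L. braziliensis LTB300 promastigotes) in 500 µL medium with 20 µM compound, at 28 °C for up to 240 min; untreated duplicate wells served as time-matched controls. MTT (5 mg/mL stock in PBS) added for 2 h, stopped with acidic isopropanol, A570 read. Activity expressed as % of untreated parasites.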

Leishmania braziliensis [9] = test: Inhibition of Leishmania braziliensis MHOM/BR/00/LTB300 promastigotes mitochondrial dehydrogenase at 20 uM by MTT assay relative to control; conditions: TDE = time-dependent effect; summary of the method: as §2
[10] = target: Cruzipain (Trypanosoma cruzi) (UniProt P25779); test: Inhibition of Trypanosoma cruzi cruzipain at 25 uM
[11] = target: Cruzipain (Trypanosoma cruzi) (UniProt P25779); test: Inhibition of Trypanosoma cruzi cruzipain at 50 uM
[12] = target: Cruzipain (Trypanosoma cruzi) (UniProt P25779); test: Inhibition of Trypanosoma cruzi cruzipain at 100 uM
Leishmania braziliensis [13] = test: Ratio of compound IC50 to Miltefosine IC50 for Leishmania braziliensis MHOM/BR/00/LTB300 promastigotes; format: functional
Trypanosoma cruzi [14] = test: Inhibition of Trypanosoma cruzi Y mitochondrial dehydrogenase at 20 uM after 120 mins by MTT assay relative to control; summary of the method: as §2
Leishmania pifanoi [15] = test: Antileishmanial activity against Leishmania pifanoi MHOM/VE/57/LV135 promastigotes assessed as parasite viability at 5 uM after 5 days by MTT assay; format: functional; conditions: MHOM/VE/57/LV135, 120 h, read-out: GI
Summary of the method: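 L. pifanoi LV135 promastigotes grown at 28 °C in axenic RPMI with 5% FBS. Tested at a single concentration of 5.0 over 5 days. MTT 0.4 mg/mL for 3 h at 37 °C, formazan dissolved in DMSO, OD595 read. Percent growth inhibition reported versus untreated growth controls, with medium blanks subtracted.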

[16] = Trypanosoma cruzi, Tulahuen 2, 120 h

Cruzipain (Trypanosoma cruzi), sequence (P25779 123-467 limits assumed): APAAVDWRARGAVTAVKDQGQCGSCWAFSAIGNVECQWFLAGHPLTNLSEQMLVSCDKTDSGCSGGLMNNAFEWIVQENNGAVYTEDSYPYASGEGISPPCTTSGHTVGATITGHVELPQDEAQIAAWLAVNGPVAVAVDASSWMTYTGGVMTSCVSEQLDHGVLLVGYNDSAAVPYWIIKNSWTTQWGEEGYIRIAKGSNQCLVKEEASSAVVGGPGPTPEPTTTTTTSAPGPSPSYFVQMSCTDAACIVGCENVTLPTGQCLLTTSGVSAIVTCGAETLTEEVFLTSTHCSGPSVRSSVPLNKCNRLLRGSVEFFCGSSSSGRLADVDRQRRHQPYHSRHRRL

SMILES | pIC50 (Trypanosoma cruzi [1]; [16]) | pIC50 (J774; Mus musculus, J774, 48 h) | Selectivity Index [2] | pIC50 (Trypanosoma cruzi [6]) | further results
O=C(/C=C/c1ccc2nonc2c1)c1ccc([N+](=O)[O-])cc1 | < 4.00 | 3.88 | <1.3 |  | 
[O-][n+]1onc2ccc(/C=C/Sc3ccccc3)cc21 |  |  |  |  | pIC50 (Leishmania braziliensis [3]): 5.82; pIC50 (Leishmania pifanoi [4]): 5.37; pIC50 (Trypanosoma cruzi [5]): 5.59
O=C(/C=C/c1ccc2no[n+]([O-])c2c1)c1ccc(Cl)cc1 | 4.60 | 4.55 | 1.1 |  | 
[O-][n+]1onc2ccc(/C=C\Sc3ccc(F)cc3)cc21 | 4.92 |  |  | 5.23 | pIC50 (Leishmania braziliensis [3]): 5.77; pIC50 (Leishmania pifanoi [4]): 5.35; Activity (Trypanosoma cruzi [7]): Active
O=S(=O)(/C=C/c1ccc2no[n+]([O-])c2c1)c1ccccc1 (stereo in doubt; 4E) [listing 1 of 2 here] |  |  | 10 |  | pIC50 (Leishmania braziliensis [3]): 4.67; pIC50 (J774; j774): 4.80; pIC50 (Trypanosoma cruzi [5]): 5.80
C=CS(=O)(=O)Cc1ccc2no[n+]([O-])c2c1 |  |  |  |  | pIC50 (Leishmania braziliensis [3]): 4.77; inhibition (Trypanosoma cruzi [8]): 58.5%; Activity (Leishmania braziliensis [9]): tde; pIC50 (Trypanosoma cruzi [5]): 4.84
O=C(/C=C/c1ccc2nonc2c1)c1ccccc1 | 4.01 | 3.99 | 1.1 |  | 
O=S(=O)(/C=C/c1ccc2no[n+]([O-])c2c1)c1ccccc1 (stereo in doubt; 25) |  |  | 3.1 |  | pIC50 (J774; j774): 4.11
O=S(=O)(/C=C\c1ccc2no[n+]([O-])c2c1)c1ccccc1 |  | 4.96 | 10 |  | pIC50 (Leishmania braziliensis [3]): 4.97; pIC50 (Trypanosoma cruzi [5]): 5.96
[O-][n+]1onc2ccc(/C=C/[S+]([O-])c3ccccc3)cc21 (stereo in doubt; 24) |  |  | >10 |  | pIC50 (J774; j774): < 3.40
Cc1ccc(S(=O)(=O)/C=C/c2ccc3no[n+]([O-])c3c2)cc1 | 5.37 | 5.10 | 1.1 | 5.02 | 
Cc1ccc(S/C=C/c2ccc3no[n+]([O-])c3c2)cc1 | 5.72 |  |  | 5.33 | 
O=S(=O)(/C=C\c1ccc2no[n+]([O-])c2c1)c1ccc(F)cc1 | 5.57 |  |  | 5.54 | inhibition [10]: 0%; inhibition [11]: 0%; inhibition [12]: 0%; Activity (Trypanosoma cruzi [7]): Active
[O-][n+]1onc2ccc(/C=C\Sc3ccccc3)cc21 |  |  |  |  | pIC50 (Leishmania braziliensis [3]): 6.05; pIC50 (Leishmania pifanoi [4]): 5.35; inhibition [10]: 11%; inhibition [11]: 22%; inhibition [12]: 30%; Ratio IC50 (Leishmania braziliensis [13]): 10; pIC50 (Trypanosoma cruzi [5]): 5.42
[O-][n+]1onc2ccc(/C=C\[S+]([O-])c3ccc(F)cc3)cc21 (stereo unspecified) | 5.80 |  |  | 5.49 | 
Cc1ccc(S(=O)(=O)/C=C\c2ccc3no[n+]([O-])c3c2)cc1 | 5.44 |  |  | 5.29 | 
O=S(=O)(/C=C/c1ccc2no[n+]([O-])c2c1)c1ccc(Cl)cc1 | 5.32 |  |  | 5.32 | 
O=C(/C=C/c1ccc2nonc2c1)c1ccc(Cl)cc1 | < 4.00 | 3.60 | <2.5 |  | 
[O-][n+]1onc2ccc(/C=C\[S+]([O-])c3ccc(Cl)cc3)cc21 (stereo unspecified) | 5.57 | 5.00 | 6.3 | 5.33 | 
[O-][n+]1onc2ccc(/C=C\[S+]([O-])c3ccccc3)cc21 (stereo unspecified) |  | 4.85 | 20 |  | pIC50 (Leishmania braziliensis [3]): 5.34; inhibition (Trypanosoma cruzi [14]): 25%; Activity (Leishmania braziliensis [9]): tde; pIC50 (Trypanosoma cruzi [5]): 6.15
[O-][n+]1onc2ccc(/C=C/[S+]([O-])c3ccc(F)cc3)cc21 (stereo unspecified) | 5.35 |  |  | 5.21 | 

SMILES | pIC50 (Trypanosoma cruzi [1]; [16]) | pIC50 (J774; Mus musculus, J774, 48 h) | Selectivity Index [2] | pIC50 (Trypanosoma cruzi [6]) | further results
O=C(/C=C/c1ccc2no[n+]([O-])c2c1)c1ccccc1 | 5.30 | 4.33 | 9.4 |  | inhibition [10]: 0%; inhibition [11]: 0%; inhibition [12]: 0%; inhibition (Trypanosoma cruzi [8]): 21.8%
COc1ccc(C(=O)/C=C/c2ccc3no[n+]([O-])c3c2)cc1 (stereo in doubt; 11) |  |  | 7.6 |  | pIC50 (Trypanosoma cruzi [1]): 5.39; pIC50 (J774; j774): 4.51; inhibition [12]: 13%
Cc1ccc([S+]([O-])/C=C\c2ccc3no[n+]([O-])c3c2)cc1 (stereo unspecified) | 5.17 |  |  | 5.08 | 
Cc1ccc(S/C=C\c2ccc3no[n+]([O-])c3c2)cc1 | 5.38 |  |  | 5.39 | 
O=S(=O)(C=Cc1ccc2no[n+]([O-])c2c1)c1ccc(F)cc1 |  |  |  |  | inhibition (Trypanosoma cruzi [8]): 17.6%
[O-][n+]1onc2ccc(C=CSc3ccccc3)cc21 |  | 4.52 | 10 |  | inhibition (Trypanosoma cruzi [8]): 14.5%
[O-][n+]1onc2ccc(/C=C/[S+]([O-])c3ccc(Cl)cc3)cc21 (stereo unspecified) | 5.26 | 4.74 | 4 | 5.17 | 
O=C(/C=C/c1ccc2no[n+]([O-])c2c1)c1ccc([N+](=O)[O-])cc1 | 5.62 | 4.49 | 13.3 |  | 
[O-][n+]1onc2ccc(/C=C/Sc3ccc(Cl)cc3)cc21 | 5.72 |  |  | 6.00 | pIC50 (Leishmania braziliensis [3]): 6.05; pIC50 (Leishmania pifanoi [4]): 5.34; Ratio IC50 (Leishmania braziliensis [13]): 10
CCCCCCCCCCCCCCCCOP(=O)([O-])OCC[N+](C)(C)C [MILTEFOSINE] |  |  |  |  | pIC50 (Leishmania braziliensis [3]): 5.05; inhibition of growth at 5 µM (Leishmania pifanoi [15]): 85.5%
O=S(=O)(C=Cc1ccc2no[n+]([O-])c2c1)c1ccc(Cl)cc1 |  |  |  |  | inhibition (Trypanosoma cruzi [8]): 4%
O=S(=O)(/C=C/c1ccc2no[n+]([O-])c2c1)c1ccccc1 (stereo in doubt; 4E) [listing 2 of 2 here] |  |  |  |  | inhibition (Trypanosoma cruzi [14]): 25%; Activity (Leishmania braziliensis [9]): tde
[O-][n+]1onc2ccc(/C=C/Sc3ccc(F)cc3)cc21 | 5.30 | 4.46 | 7 | 5.26 | pIC50 (Leishmania braziliensis [3]): 5.37; pIC50 (Leishmania pifanoi [4]): 5.37; Activity (Trypanosoma cruzi [7]): Active
[O-][n+]1onc2ccc(/C=C\Sc3ccc(Cl)cc3)cc21 | 5.38 |  |  | 5.55 | 
O=S(=O)(/C=C\c1ccc2no[n+]([O-])c2c1)c1ccc(Cl)cc1 | 5.89 |  |  | 5.64 | 
[O-][n+]1onc2ccc(/C=C/[S+]([O-])c3ccccc3)cc21 (stereo in doubt; 3E) |  |  | 11.5 |  | pIC50 (Leishmania braziliensis [3]): 4.50; pIC50 (J774; j774): 4.52; pIC50 (Trypanosoma cruzi [5]): 5.59
Cc1ccc([S+]([O-])/C=C/c2ccc3no[n+]([O-])c3c2)cc1 (stereo unspecified) | 5.34 |  |  | 5.22 | 
O=S(=O)(/C=C/c1ccc2no[n+]([O-])c2c1)c1ccc(F)cc1 | 5.12 |  |  | 5.20 | Activity (Trypanosoma cruzi [7]): Active
[O-][n+]1onc2ccc(/C=C\c3ccccc3)cc21 |  |  |  |  | pIC50 (Trypanosoma cruzi [5]): 5.15
[O-][n+]1onc2ccc(/C=C/c3ccccc3)cc21 |  |  |  |  | pIC50 (Trypanosoma cruzi [5]): 4.97
